Measured values published in ChEMBL document CHEMBL1123067, “Evaluation of the brain-specific delivery of radioiodinated (iodophenyl)alkyl-substituted amines coupled to a dihydropyridine carrier” (J Med Chem, 1985).
Each block holds one molecule with its values, some of them ahead of it.

Assays:
Assay type in all cases: ADME, organism-based
[1] = system: Rattus norvegicus; test: Distribution of radioactivity in kidney tissues of Sprague-Dawley rats after 15 min injecton by intravenously; 1.59-2.03; conditions: in vivo, iv, 0.25 h
[2] = system: Rattus norvegicus; test: Distribution of radioactivity in liver tissues of Sprague-Dawley rats after 30 min injecton by intravenously; 1.57-1.66; conditions: in vivo, iv, 0.5 h
[3] = system: Rattus norvegicus; test: Distribution of radioactivity in liver tissues of Sprague-Dawley rats after 5 min injecton by intravenously; 0.73-1.45; conditions: in vivo, iv
[4] = system: Rattus norvegicus; test: Distribution of radioactivity in liver tissues of Sprague-Dawley rats after 60 min injecton by intravenously; 1.36-1.74; conditions: in vivo, iv, 1 h
[5] = system: Rattus norvegicus; test: Distribution of radioactivity in kidney tissues of Sprague-Dawley rats after 30 min injecton by intravenously; 1.67-2.11; conditions: in vivo, iv, 0.5 h
[6] = system: Rattus norvegicus; test: Distribution of radioactivity in kidney tissues of Sprague-Dawley rats after 5 min injecton by intravenously; 0.62-1.13; conditions: in vivo, iv
[7] = system: Rattus norvegicus; test: Distribution of radioactivity in kidney tissues of Sprague-Dawley rats after 60 min injecton by intravenously; 0.99-1.24; conditions: in vivo, iv, 1 h
[8] = system: Rattus norvegicus; test: Distribution of radioactivity in liver tissues of Sprague-Dawley rats after 15 min injecton by intravenously; 1.37-1.74; conditions: in vivo, iv, 0.25 h
[9] = system: Rattus norvegicus; test: Distribution of radioactivity in lung tissues of Sprague-Dawley rats after 15 min injecton by intravenously; 0.77-0.86; conditions: in vivo, iv, 0.25 h
[10] = system: Rattus norvegicus; test: Distribution of radioactivity in lung tissues of Sprague-Dawley rats after 30 min injecton by intravenously; 0.6-0.66; conditions: in vivo, iv, 0.5 h
[11] = system: Rattus norvegicus; test: Distribution of radioactivity in lung tissues of Sprague-Dawley rats after 60 min injecton by intravenously; 0.36-0.44; conditions: in vivo, iv, 1 h
[12] = system: Rattus norvegicus; test: Distribution of radioactivity in brain tissues of Sprague-Dawley rats after 5 min injecton by intravenously; 0.35-0.72; conditions: in vivo, iv
Method in brief: (§1)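 Female Sprague-Dawley rats, 10–12 weeks old (170–200 g), fed ad libitum. The ¹²⁵I-labelled agent was dissolved in minimal Me2SO, diluted with saline to a final 20% Me2SO, filtered (0.22 μm), and injected into a lateral tail vein under ether anaesthesia. Tissues were counted against samples of the injected solution and expressed as % injected dose/g (mean, range). Brain/blood ratio is from the means.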

[13] = system: Rattus norvegicus; test: Distribution of radioactivity in brain tissues of Sprague-Dawley rats after 60 min injecton by intravenously; 0.05-0.06; conditions: in vivo, iv, 1 h; method in brief: as §1
[14] = system: Rattus norvegicus; test: Distribution of radioactivity in heart tissues of Sprague-Dawley rats after 60 min injecton by intravenously; 0.22-0.29; conditions: in vivo, iv, 1 h
[15] = system: Rattus norvegicus; test: Distribution of radioactivity in blood tissues of Sprague-Dawley rats after 60 min injecton by intravenously; 0.49-0.58; conditions: in vivo, iv, 1 h; method in brief: as §1
[16] = system: Rattus norvegicus; test: Distribution of radioactivity in brain tissues of Sprague-Dawley rats after 15 min injecton by intravenously; 0.34-0.5; conditions: in vivo, iv, 0.25 h; method in brief: as §1
[17] = system: Rattus norvegicus; test: Distribution of radioactivity in heart tissues of Sprague-Dawley rats after 15 min injecton by intravenously; 0.52-0.62; conditions: in vivo, iv, 0.25 h; method in brief: as §1
[18] = system: Rattus norvegicus; test: Distribution of radioactivity in heart tissues of Sprague-Dawley rats after 30 min injecton by intravenously; 0.36-0.42; conditions: in vivo, iv, 0.5 h; method in brief: as §1
[19] = system: Rattus norvegicus; test: Distribution of radioactivity in blood tissues of Sprague-Dawley rats after 15 min injecton by intravenously; 0.95-1.06; conditions: in vivo, iv, 0.25 h; method in brief: as §1
[20] = system: Rattus norvegicus; test: Distribution of radioactivity in blood tissues of Sprague-Dawley rats after 30 min injecton by intravenously; 0.69-0.84; conditions: in vivo, iv, 0.5 h; method in brief: as §1
[21] = system: Rattus norvegicus; test: Distribution of radioactivity in blood tissues of Sprague-Dawley rats after 5 min injecton by intravenously; 0.58-1.17; conditions: in vivo, iv; method in brief: as §1
[22] = system: Rattus norvegicus; test: Distribution of radioactivity in heart tissues of Sprague-Dawley rats after 5 min injecton by intravenously; 0.39-0.74; conditions: in vivo, iv
[23] = system: Rattus norvegicus; test: Distribution of radioactivity in brain tissues of Sprague-Dawley rats after 30 min injecton by intravenously; 0.18-0.36; conditions: in vivo, iv, 0.5 h; method in brief: as §1
[24] = system: Rattus norvegicus; test: Distribution of radioactivity in lung tissues of Sprague-Dawley rats after 5 min injecton by intravenously; 0.54-1.07; conditions: in vivo, iv
[25] = system: Rattus norvegicus; test: Distribution of radioactivity in kidney tissues of Sprague-Dawley rats after 30 min injection by intravenously; value ranges from 1.56-1.83; conditions: in vivo, iv, 0.5 h
[26] = system: Rattus norvegicus; test: Distribution of radioactivity in liver tissues of Sprague-Dawley rats after 30 min injection by intravenously; value ranges from 1.77-2.08; conditions: in vivo, iv, 0.5 h
[27] = system: Rattus norvegicus; test: Distribution of radioactivity in liver tissues of Sprague-Dawley rats after 5 min injection by intravenously; value ranges from 2.98-3.22; conditions: in vivo, iv
[28] = system: Rattus norvegicus; test: Distribution of radioactivity in liver tissues of Sprague-Dawley rats after 60 min injection by intravenously; value ranges from 1.12-1.44; conditions: in vivo, iv, 1 h
[29] = system: Rattus norvegicus; test: Distribution of radioactivity in lung tissues of Sprague-Dawley rats after 15 min injection by intravenously; value ranges from 1.05-1.5; conditions: in vivo, iv, 0.25 h
[30] = system: Rattus norvegicus; test: Distribution of radioactivity in kidney tissues of Sprague-Dawley rats after 5 min injection by intravenously; value ranges from 3.18-4.74; conditions: in vivo, iv
[31] = system: Rattus norvegicus; test: Distribution of radioactivity in kidney tissues of Sprague-Dawley rats after 60 min injection by intravenously; value ranges from 1.17-1.48; conditions: in vivo, iv, 1 h
[32] = system: Rattus norvegicus; test: Distribution of radioactivity in liver tissues of Sprague-Dawley rats after 15 min injection by intravenously; value ranges from 2.43-2.92; conditions: in vivo, iv, 0.25 h
[33] = system: Rattus norvegicus; test: Distribution of radioactivity in heart tissues of Sprague-Dawley rats after 15 min injection by intravenously; value ranges from 0.89-1.24; conditions: in vivo, iv, 0.25 h; method in brief: as §1
[34] = system: Rattus norvegicus; test: Distribution of radioactivity in lung tissues of Sprague-Dawley rats after 30 min injection by intravenously; value ranges from 0.86-1.13; conditions: in vivo, iv, 0.5 h
[35] = system: Rattus norvegicus; test: Distribution of radioactivity in lung tissues of Sprague-Dawley rats after 5 min injection by intravenously; value ranges from 1.35-1.74; conditions: in vivo, iv
[36] = system: Rattus norvegicus; test: Distribution of radioactivity in lung tissues of Sprague-Dawley rats after 60 min injection by intravenously; value ranges from 0.61-0.86; conditions: in vivo, iv, 1 h
[37] = system: Rattus norvegicus; test: Distribution of radioactivity in brain tissues of Sprague-Dawley rats after 60 min injection by intravenously; value ranges from 0.15-0.19; conditions: in vivo, iv, 1 h; method in brief: as §1
[38] = system: Rattus norvegicus; test: Distribution of radioactivity in blood tissues of Sprague-Dawley rats after 60 min injection by intravenously; value ranges from 0.54-0.63; conditions: in vivo, iv, 1 h; method in brief: as §1
[39] = system: Rattus norvegicus; test: Distribution of radioactivity in heart tissues of Sprague-Dawley rats after 60 min injection by intravenously; value ranges from 0.64-0.86; conditions: in vivo, iv, 1 h
[40] = system: Rattus norvegicus; test: Distribution of radioactivity in kidney tissues of Sprague-Dawley rats after 15 min injection by intravenously; value ranges from 2.24-3.12; conditions: in vivo, iv, 0.25 h
[41] = system: Rattus norvegicus; test: Distribution of radioactivity in brain tissues of Sprague-Dawley rats after 15 min injection by intravenously; value ranges from 0.20-0.25; conditions: in vivo, iv, 0.25 h; method in brief: as §1
[42] = system: Rattus norvegicus; test: Distribution of radioactivity in brain tissues of Sprague-Dawley rats after 30 min injection by intravenously; value ranges from 0.17-0.20; conditions: in vivo, iv, 0.5 h; method in brief: as §1
[43] = system: Rattus norvegicus; test: Distribution of radioactivity in blood tissues of Sprague-Dawley rats after 15 min injection by intravenously; value ranges from 0.97-1.12; conditions: in vivo, iv, 0.25 h; method in brief: as §1
[44] = system: Rattus norvegicus; test: Distribution of radioactivity in blood tissues of Sprague-Dawley rats after 30 min injection by intravenously; value ranges from 0.73-0.85; conditions: in vivo, iv, 0.5 h; method in brief: as §1
[45] = system: Rattus norvegicus; test: Distribution of radioactivity in blood tissues of Sprague-Dawley rats after 5 min injection by intravenously; value ranges from 1.38-1.5; conditions: in vivo, iv; method in brief: as §1
[46] = system: Rattus norvegicus; test: Distribution of radioactivity in heart tissues of Sprague-Dawley rats after 5 min injection by intravenously; value ranges from 1.24-1.46; conditions: in vivo, iv
[47] = system: Rattus norvegicus; test: Distribution of radioactivity in brain tissues of Sprague-Dawley rats after 5 min injection by intravenously; value ranges from 0.28-0.37; conditions: in vivo, iv; method in brief: as §1
[48] = Brain to blood ratio in Sprague-Dawley rats after 5 min injection by intravenously; conditions: rat, brain and blood, iv; method in brief: as §1
[49] = Brain to blood ratio in Sprague-Dawley rats after 60 min injection by intravenously; conditions: rat, brain and blood, iv; method in brief: as §1
[50] = Brain to blood ratio in Sprague-Dawley rats after 30 min injection by intravenously; conditions: rat, brain and blood, iv; method in brief: as §1
[51] = system: Rattus norvegicus; test: Distribution of radioactivity in heart tissues of Sprague-Dawley rats after 30 min injection by intravenously; value ranges from 0.75-1.03; conditions: in vivo, iv, 0.5 h; method in brief: as §1
[52] = Brain to blood ratio in Sprague-Dawley rats after 15 min injection by intravenously; conditions: rat, brain and blood, iv; method in brief: as §1

Distribution [1]: 1.81%
Distribution [2]: 1.6%
Distribution [3]: 1.16%
Distribution [4]: 1.6%
Distribution [5]: 1.8%
Distribution [6]: 0.97%
Distribution [7]: 1.12%
Distribution [8]: 1.57%
Distribution [9]: 0.81%
Distribution [10]: 0.62%
Distribution [11]: 0.39%
Distribution [12]: 0.58%
Distribution [13]: 0.06%
Distribution [14]: 0.24%
Distribution [15]: 0.54%
Distribution [16]: 0.43%
Distribution [17]: 0.57%
Distribution [18]: 0.39%
Distribution [19]: 0.99%
Distribution [20]: 0.77%
Distribution [21]: 0.94%
Distribution [22]: 0.63%
Distribution [23]: 0.27%
Distribution [24]: 0.86%
Compound: Nc1ccc([125I])cc1

Distribution [25]: 1.72%
Distribution [26]: 1.89%
Distribution [27]: 3.1%
Distribution [28]: 1.24%
Distribution [29]: 1.2%
Distribution [30]: 4.19%
Distribution [31]: 1.28%
Distribution [32]: 2.63%
Distribution [33]: 1.08%
Distribution [34]: 0.97%
Distribution [35]: 1.48%
Distribution [36]: 0.66%
Distribution [37]: 0.17%
Distribution [38]: 0.57%
Distribution [39]: 0.72%
Distribution [40]: 2.54%
Distribution [41]: 0.22%
Distribution [42]: 0.18%
Distribution [43]: 1.03%
Distribution [44]: 0.77%
Distribution [45]: 1.42%
Distribution [46]: 1.37%
Distribution [47]: 0.32%
Kp at 5 min [48]: 0.22
Kp at 1 h [49]: 0.29
Kp at 0.5 h [50]: 0.23
Distribution [51]: 0.86%
Kp at 0.25 h [52]: 0.21
Compound: CN1C=CCC(C(=O)NCCc2ccc([125I])cc2)=C1
